# Source: PubChem
# CHRM4 agonist – agonists of human muscarinic M4 receptor (CHRM4); P08173; CHO-K1 hM4/Gqi5, Fluo-8 calcium fluorescence; vehicle 0%, full acetylcholine response 100%; activation, % at 3 µM; 360,000 compounds, 0.14% hits; AID 624127;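 active = activation above the run mean over all test wells plus 3 SD, cut at about 32% in these data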;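 note: peak over basal fluorescence ratio per well then scaled between controls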
# CHRM4 antagonist – blocks acetylcholine activation of human M4 receptor; inhibition, % at 3 µM; CHO-hM4 cells, ACh EC80, Fluo-8 calcium fluorescence; P08173; 360,000 compounds, 0.73% hits; AID 624125;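 active = inhibition above its plate's cutoff, the mean inhibition of sample wells plus 3 SD, cut at about 27% in these data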
# CHRM5 PAM – CHRM5 positive allosteric modulation; CHO-K1 hM5, Fluo-8 calcium, ACh EC20 PAM; 0% = ACh EC20, 100% = ACh EC100; 360,000 compounds, 0.3% hits; activation, % at 3 µM;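 active = activation above the run cutoff, the mean activation of all test compounds plus 3 SD, cut at about 18% in these data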
# Target sequence (P08912 whole entry, looked up): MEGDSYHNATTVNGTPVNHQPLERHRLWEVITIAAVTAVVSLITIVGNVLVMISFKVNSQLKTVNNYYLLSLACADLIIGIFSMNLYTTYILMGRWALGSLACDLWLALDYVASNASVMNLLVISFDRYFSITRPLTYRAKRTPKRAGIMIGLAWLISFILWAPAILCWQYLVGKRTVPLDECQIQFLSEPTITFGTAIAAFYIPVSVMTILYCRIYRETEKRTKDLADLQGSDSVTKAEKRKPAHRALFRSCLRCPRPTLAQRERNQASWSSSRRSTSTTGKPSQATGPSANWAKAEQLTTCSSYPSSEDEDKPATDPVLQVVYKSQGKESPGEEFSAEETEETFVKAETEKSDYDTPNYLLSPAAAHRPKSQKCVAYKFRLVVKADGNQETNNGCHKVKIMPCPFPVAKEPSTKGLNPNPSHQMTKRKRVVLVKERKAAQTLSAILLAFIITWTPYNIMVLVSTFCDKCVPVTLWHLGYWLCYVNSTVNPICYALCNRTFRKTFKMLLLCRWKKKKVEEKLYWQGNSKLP
#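 Assay system: CHO-K1 hM5 cells. Also added: acetylcholine at EC20 concentration, added after compound. Dosing: 3 µM, single dose. Times: compound preincubation 140 s before EC20 acetylcholine addition. Signal: Fluo-8 calcium fluorescence. Measure: % activation relative to EC20 and EC100 ACh responses. Repeats: singlicate, one well per test compound.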
# M5 ag – CHRM5 agonism in calcium assay; CHO-K1 hM5 cells, Fluo-8 calcium fluorescence; 0% DMSO wells, 100% maximal acetylcholine response; activation, % at 3 µM; 360,000 compounds, 0.19% hits;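 active = activation above the run's mean over test compounds plus 3 SD, cut at about 23% in these data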;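 note: signal is peak over basal fluorescence ratio across the kinetic read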
# M4 PAM – CHRM4 positive allosteric modulation | P08173 | CHO-K1 hM4/Gqi5, Fluo-8 calcium fluorescence, ACh EC20; 0% = ACh EC20, 100% = maximal ACh | 360,000 compounds, 0.4% hits | AID 624126 | activation, % at 3 µM;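 active = activation above its plate's cutoff, the mean activation of sample wells plus 3 SD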
# M5 antag – blocks acetylcholine activation of human M5 receptor | P08912 | CHO-hM5 cells, Fluo-8 calcium fluorescence, ACh EC80 | inhibition, % at 3 µM | 360,000 compounds, 0.59% hits | AID 624040;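 active = inhibition above a per-plate cutoff, the mean of that plate's test compounds plus 3 SD, cut at about 27% in these data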
# Numbers stand for hits; n = inactive; ! = not active in a repeat. The list is not random: actives were taken first. Their share in the collection is about 1.8%.
SMILES,CHRM4 agonist,CHRM4 antagonist,CHRM5 PAM,M5 ag,M4 PAM,M5 antag
CCCCCCn1cc(C(=O)OCC)c(=O)c2cc(F)c(F)cc21,n,n,n,n,38.3,n
CCOC(=O)CC1=Nc2ccccc2NC(=O)C1,n,27,n,n,n,n
COc1ccc(N2CCN(C(=O)COC(=O)/C=C/c3ccc(C(F)(F)F)cc3)CC2)cc1,n,n,n,n,n,n
COCCn1c(SCC(=O)Nc2ccc3[nH]c(=O)[nH]c3c2)nc2ccccc21,n,n,n,n,n,n
COC(=O)c1ccc(C(=O)NC2CCSc3ccccc32)cc1 (configuration not stated),n,n,n,n,n,n
CC(C)N(CC(=O)Nc1ccc(Cl)cc1C(F)(F)F)C(=O)CCl,n,n,n,n,n,n
COc1ccccc1NS(=O)(=O)c1ccc(C)c(C(=O)NCCCN2CCCC2=O)c1,n,n,n,n,n,n
Nc1ccc2nc3c(=O)n(C4CCCCC4)c(=O)[nH]c3nc2c1,70,n,n,133,n,35
CCN(CCCNC(=O)CC(C(=O)N1CCc2ccccc21)n1ccnc1)c1cccc(C)c1 (configuration not stated),n,n,n,n,n,n
Cc1ccc(C(=O)C2CC2)cc1C,n,n,n,n,n,n
CCSc1nsc(NC(=O)Nc2ccccc2F)n1,n,n,n,n,n,n
O=C(N/C(=C/c1cccc(Br)c1)C(=O)N1CCCCC1)c1ccco1,n,n,n,n,n,n
COc1ccc(C(c2nnnn2-c2ccc3c(c2)OCCO3)N2CCN(C/C=C/c3ccccc3)CC2)cc1 (configuration not stated),n,35,n,n,n,67
COC(=O)c1cc(-c2ccc(S(=O)(=O)N3CCCCC3)cc2)c(C(F)(F)F)s1,n,n,n,n,n,n
CCOC(=O)c1cn(CC)c2cc(N3CCN(C)CC3)c(F)cc2c1=O,n,n,n,n,n,n
CC1CCCN(C(=S)NCCc2ccccc2)C1 (configuration not stated),n,n,19.3,n,n,n
CCN1CCN(c2ccc(NC(=O)c3cccc(OCc4ccccc4)c3)cc2)CC1,n,n,n,n,n,33
Cc1c(O)cccc1C(=O)N[C@@H](CSc1ccccc1)[C@H](O)CN1C[C@H]2CCCC[C@H]2C[C@H]1C(=O)NC(C)(C)C,44!,n,n,98!,n,85!
Cc1ccc(C)c(C(=O)CSc2n[nH]c(C(C)C)n2)c1,n,n,34,n,n,n
COC(=O)c1[nH]c2c(c1C)C(=O)CC(c1cccs1)C2 (configuration not stated),n,n,n,n,30,n
C[N+](C)(C)CCOC(=O)CCC(=O)OCC[N+](C)(C)C,n,n,n,n,n,n
C=CCn1c2c(c(=O)[nH]c1=S)CN(C(C)c1ccccc1)CN2 (configuration not stated),n,n,n,n,n,n
COCCN(C)Cc1nc(C(c2ccccc2)c2ccccc2)no1,n,n,n,n,n,n
CC(=O)c1ccc(NC(=O)CN2CCN(CC(=O)Nc3ccc(C(C)=O)cc3)CC2)cc1,n,n,27,n,n,n
COc1ccc(C2/C=C\CN(C(=O)NC(C)C)CC(=O)N2Cc2ccc(F)cc2)cc1 (configuration not stated),n,n,n,n,n,n
SMILES,CHRM4 agonist,CHRM4 antagonist,CHRM5 PAM,M5 ag,M4 PAM,M5 antag
COC(=O)c1ccc2nc(-c3ccc(F)cc3)c(Cc3cccc(Cl)c3)n2c1,n,35,n,n,n,77
CCC[C@@H](CN1CCC[C@H]1CN1C(N)=NC[C@@H]1Cc1ccccc1)N1C[C@@H](Cc2ccccc2)N(CCCC2CCCC2)C1=N,n,n,n,n,n,n
O=C(Nc1nc2ccc(F)cc2s1)C1CCN(S(=O)(=O)c2cc([N+](=O)[O-])ccc2Cl)CC1,n,27,n,n,n,44
O=C(CCCN=C1NS(=O)(=O)c2ccccc21)OCC(=O)c1ccccc1,n,n,n,n,n,n
CCC(C(=O)NC1CCCCCC1)c1ccccc1 (configuration not stated),n,n,n,n,n,n
CCC(OC(=O)c1ccco1)C(=O)NCc1ccc2c(c1)OCO2 (configuration not stated),n,n,n,n,19,n
CCN1CCN(c2ccc(NC(=O)c3cccc(S(=O)(=O)N4CCCC4)c3)cc2)CC1,n,n,n,n,n,50
CC(C)c1ccc(CC(=O)N2CCC2(C)C(=O)Nc2ccc3c(c2)OCO3)cc1 (configuration not stated),n,n,n,n,n,n
CC1(C(=O)Nc2ccccc2)CCN1C(=O)Cc1ccc(-c2ccccc2)cc1 (configuration not stated),n,n,n,n,n,n
Cc1ccc(S(=O)(=O)c2cccc(S(=O)(=O)N3CCCC3)c2)cc1S(=O)(=O)N1CCCC1,n,81,n,n,n,n
COc1ccc(C(=O)O/N=C2\CCS(=O)(=O)c3sccc32)cc1,n,n,n,n,n,36
CCn1c(SCC(=O)Nc2ccc3c(c2)OCO3)nnc1C(C)C,n,n,n,n,n,n
OCCC1CN(Cc2c(F)cccc2Cl)CCN1C1CCCCC1 (configuration not stated),n,n,n,n,n,n
O=C(c1cc(COc2cccc3cccnc23)on1)N1CCC[C@H]1CO,n,n,n,n,n,n
CC(NC(=O)C1CCN(S(=O)(=O)c2cc([N+](=O)[O-])ccc2Cl)CC1)c1ccccc1 (configuration not stated),n,n,n,n,n,n
COc1ccc(CCNC(=O)CSc2nnnn2-c2ccccc2)cc1,n,n,43,n,n,33
O=C(O)c1cc(S(=O)(=O)Nc2cc(Cl)ccc2Oc2ccccc2)ccc1O,n,n,n,n,n,n
COc1cccc(NC(=O)Cn2c(CCC(=O)O)ccc2-c2cccs2)c1,n,n,19,n,n,n
COc1ccc(OC)c(C2C(C(=O)c3ccc(C)o3)=C(O)C(=O)N2CCCN2CCOCC2)c1 (configuration not stated),n,n,23,n,n,n
CCN1CCN(C(=O)Cn2cnc3sc(C)c(S(=O)(=O)N4CCN(c5ncccn5)CC4)c3c2=O)CC1,n,n,n,n,n,n
CCOC(=O)N1CCN(C(=O)c2cc3c(s2)-c2ccccc2OC3)CC1,n,n,n,n,24,n
CCC[C@@H](CN1CCC[C@H]1CN1C(N)=NC[C@@H]1Cc1ccccc1)N1C[C@@H]([C@H](C)CC)N(CCCC2CCCC2)C1=N,n,41,n,n,n,n
Cc1c(CN2CCC(CO)(CCOc3ccccc3)CC2)[nH]c2c(Cl)cccc12,n,29,n,n,n,n
OC[C@@H](O)[C@@H](O[C@@H]1O[C@H](CO)[C@H](O)[C@H](O)[C@H]1O)[C@H](O)[C@@H](O)CO,n,n,n,n,n,n
CC1CCCN(CCCCOc2cccc(Br)c2)C1 (configuration not stated),n,35,n,n,n,n
COC(=O)c1cc(C(=O)c2cccc(Cl)c2Cl)cn1C,n,n,n,n,n,n
CC1CCCN(C(=O)CCNS(=O)(=O)c2ccc3c(c2)c(=O)n(C)c(=O)n3C)C1 (configuration not stated),n,n,n,n,15,n
